# Data as given in ChEMBL document CHEMBL1131482 (J Med Chem, 1998).
# Calls of active or inactive are those of the source.
# Legend:
# Mus musculus [1] = assay: Licking latency was measured after 45 min treatment (at dose=20 mg/kg) by using mouse hot plate test; assay type: functional
# Outline: (§1)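 Male Swiss-Webster mice (22-28 g), 23 ± 1 °C, 12-h light/dark cycle, food and water ad libitum. Hot plate at 52.5 ± 0.1 °C with licking latency as read-out and 45 s cutoff. Mice with pre-drug latency below 12 or over 18 s were rejected. Compounds given sc, 5-12 mice per test. Significance was assessed by Dunnett's two-tailed test, P < 0.05.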
# Mus musculus [2] = assay: Licking latency was measured after 45 min treatment (at dose=40 mg/kg) by using mouse hot plate test; assay type: functional; outline: as §1
# Mus musculus [3] = assay: Licking latency was measured after 15 min treatment (at dose=40 mg/kg) by using mouse hot plate test; assay type: functional; outline: as §1
# Mus musculus [4] = assay: Licking latency was measured before treatment (at dose=40 mg/kg) by using mouse hot plate test; assay type: functional
# Outline: (§2)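 Male Swiss-Webster mice (22-28 g), 23 ± 1 °C, 12-h light/dark cycle. Hot plate at 52.5 ± 0.1 °C. Mice with pre-drug licking latency below 12 s or over 18 s were rejected. Cutoff 45 s. Compound given sc; latency read before dosing and at 15, 30 and 45 min. 5-12 mice per test.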
# Mus musculus [5] = assay: Licking latency was measured after 30 min treatment (at dose=20 mg/kg) by using mouse hot plate test; assay type: functional; outline: as §1
# Mus musculus [6] = assay: Licking latency was measured after 30 min treatment (at dose=40 mg/kg) by using mouse hot plate test; assay type: functional; outline: as §1
# Mus musculus [7] = assay: MAD: minimal dose able to induce a statistically significant increase of the pain threshold, done on mouse; sc; IA= inactive; assay type: functional, organism-based
# Outline: (§3)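 Mouse hot plate test (52.5 ± 0.1 °C, 45 s cutoff) after sc dosing, in male Swiss-Webster mice. The value is the lowest dose giving a statistically significant rise in pain threshold. Dunnett's two-tailed test compared treated mice at maximum reaction time with pretest time, P < 0.05.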
# Mus musculus [8] = assay: Licking latency was measured after 15 min treatment (at dose=20 mg/kg) by using mouse hot plate test; assay type: functional; outline: as §1
# Mus musculus [9] = assay: Licking latency was measured before treatment (at dose=20 mg/kg) by using mouse hot plate test; assay type: functional; outline: as §1
# Mus musculus [10] = assay: MNTD:Maximal nontoxic dose of the compound, done on mouse; sc; assay type: functional
# Outline: (§4)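 Male Swiss-Webster mice dosed sc. The value is the highest dose causing no visible behavioural change (tremors, convulsions, hypomotility etc.), so that treated mice could not be told apart from untreated ones. Behaviour was scored by the Irwin method in groups of at least 10 animals.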
# Mus musculus [11] = organism: Mus musculus; assay: Analgesic efficacy is expressed as percentage of that epibatidine, done on mouse.; assay type: functional
# Mus musculus [12] = assay: Licking latency was measured after 15 min treatment (at dose=25 mg/kg) by using mouse hot plate test; assay type: functional; outline: as §1
# Mus musculus [13] = assay: Licking latency was measured after 15 min treatment (at dose=5 mg/kg) by using mouse hot plate test; assay type: functional; outline: as §1
# Mus musculus [14] = assay: Licking latency was measured after 30 min treatment (at dose=25 mg/kg) by using mouse hot plate test; assay type: functional; outline: as §1
# Mus musculus [15] = assay: Licking latency was measured after 30 min treatment (at dose=5 mg/kg) by using mouse hot plate test; assay type: functional; outline: as §1
# Mus musculus [16] = assay: Licking latency was measured after 45 min treatment (at dose=25 mg/kg) by using mouse hot plate test; assay type: functional; outline: as §1
# Mus musculus [17] = assay: Licking latency was measured before treatment (at dose=25 mg/kg) by using mouse hot plate test; assay type: functional; outline: as §1
# Mus musculus [18] = assay: Licking latency was measured after 45 min treatment (at dose=5 mg/kg) by using mouse hot plate test; assay type: functional; outline: as §1
# Mus musculus [19] = organism: Mus musculus; assay: Analgesic efficacy is expressed as percentage of that morphine, done on mouse.; assay type: functional
# Mus musculus [20] = assay: Licking latency was measured before treatment (at dose=5 mg/kg) by using mouse hot plate test; assay type: functional; outline: as §2
# Mus musculus [21] = assay: MAD: minimal dose able to induce a statistically significant increase of the pain threshold, done on mouse; sc; assay type: functional; outline: as §3
# Mus musculus [22] = assay: Licking latency was measured after 30 min treatment (at dose=25 mg/kg) by using mouse hot plate test(*P<0.05); assay type: functional; outline: as §1
# Mus musculus [23] = assay: Licking latency was measured after 45 min treatment (at dose=25 mg/kg) by using mouse hot plate test (*P<0.05); assay type: functional; outline: as §1
# Mus musculus [24] = assay: Licking latency was measured after 30 min treatment (at dose=10 mg/kg) by using mouse hot plate test; assay type: functional; outline: as §1
# Mus musculus [25] = assay: Licking latency was measured after 15 min treatment (at dose=10 mg/kg) by using mouse hot plate test; assay type: functional; outline: as §1
# Mus musculus [26] = assay: Licking latency was measured after 15 min treatment (at dose=25 mg/kg) by using mouse hot plate test (*P<0.01); assay type: functional; outline: as §1
# Mus musculus [27] = assay: Licking latency was measured before treatment (at dose=10 mg/kg) by using mouse hot plate test; assay type: functional; outline: as §1
# Mus musculus [28] = assay: Licking latency was measured after 45 min treatment (at dose=10 mg/kg) by using mouse hot plate test; assay type: functional; outline: as §1
# Mus musculus [29] = assay: Maximal nontoxic dose of the compound, done on mouse; sc; assay type: functional; outline: as §4
# TE-671 [30] = assay: Cholinergic interactions was measured with FLIPR device on TE671 cells and given as Effective dose; assay type: functional, cell-based; conditions: Homo sapiens
# Outline: (§5)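 Cells were plated on poly(ethylenimine)-coated plates and used about 72 h later. Loading was Fluo-3 AM for 1 h at 37 °C, followed by washes in Hepes-salts buffer, pH 7.4. FLIPR recorded Ca2+ fluorescence over 5 min after agonist addition. Responses were normalized to 100 µM nicotine (100%) and unloaded cells (0%), and EC50 and intrinsic activity were derived from concentration-response curves.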
# K177 cell line [31] = assay: Cholinergic interactions was measured with FLIPR device on […] cells and given as EC50.; assay type: functional, cell-based; conditions: Homo sapiens; outline: as §5
# Mus musculus [32] = assay: Minimal dose able to induce a statistically significant increase of the pain threshold, done on mouse; sc; assay type: functional; outline: as §3
# K177 cell line [33] = assay: Cholinergic interactions was measured with FLIPR device on […] cells and given as Intrinsic activity; assay type: functional, Homo sapiens; outline: as §5
# IMR-32 [34] = assay: Cholinergic interactions was measured with FLIPR device on cells of IMR-32 human neuroblastoma clonal line and given as Intrinsic activity; assay type: functional; outline: as §5
# TE-671 [35] = assay: Cholinergic interactions was measured with FLIPR device on TE671 cells and given as Intrinsic activity; assay type: functional, Homo sapiens; outline: as §5
# IMR-32 [36] = assay: Cholinergic interactions was measured with FLIPR device on IMR-32 cells of human neuroblastoma clonal line, given as effective dose; assay type: functional, cell-based; outline: as §5
# Mus musculus [37] = assay: Licking latency was measured after 30 min treatment (at dose=25 mg/kg) by using mouse hot plate test (*P<0.01); assay type: functional; outline: as §1
# Mus musculus [38] = assay: Licking latency was measured after 15 min treatment (at dose=15 mg/kg) by using mouse hot plate test (*P<0.01); assay type: functional; outline: as §1
# Mus musculus [39] = assay: Licking latency was measured after 30 min treatment (at dose=15 mg/kg) by using mouse hot plate test (*P<0.01); assay type: functional; outline: as §1
# Mus musculus [40] = assay: Licking latency was measured after 45 min treatment (at dose=15 mg/kg) by using mouse hot plate test (*P<0.01); assay type: functional; outline: as §1
# Mus musculus [41] = assay: Licking latency was measured before treatment (at dose=15 mg/kg) by using mouse hot plate test; assay type: functional; outline: as §1
# Mus musculus [42] = assay: Licking latency was measured after 45 min treatment (at dose=25 mg/kg) by using mouse hot plate test (*P<0.01); assay type: functional; outline: as §1
smiles,measurement,setting,value
CCC(=O)N1C2CCC1CN(c1ccc(Cl)nn1)C2,Licking latency,Mus musculus [1],18 s
same,Licking latency,Mus musculus [2],18.4 s
same,Licking latency,Mus musculus [3],17 s
same,Licking latency,Mus musculus [4],14.5 s
same,Licking latency,Mus musculus [5],15.6 s
same,Licking latency,Mus musculus [6],16.4 s
same,MAD,Mus musculus [7],inactive
same,Licking latency,Mus musculus [8],17.1 s
same,Licking latency,Mus musculus [9],13.8 s
same,MNTD,Mus musculus [10],>60 mg/kg
Clc1cccnc1N1CC2CCC(C1)N2,Analgesic efficacy compared to epibatidine,Mus musculus [11],151%
same,Licking latency,Mus musculus [12],39.2 s
same,Licking latency,Mus musculus [13],21.3 s
same,Licking latency,Mus musculus [14],29.7 s
same,Licking latency,Mus musculus [15],20.3 s
same,Licking latency,Mus musculus [16],27.5 s
same,Licking latency,Mus musculus [17],15.3 s
same,Licking latency,Mus musculus [18],18.3 s
same,Analgesic efficacy compared to morphine,Mus musculus [19],124%
same,Licking latency,Mus musculus [20],13.7 s
same,MAD,Mus musculus [21],10 mg/kg
same,MNTD,Mus musculus [10],40 mg/kg
CCN1C2CCC1CN(c1ccc(Cl)nn1)C2,Licking latency,Mus musculus [22],20.5 s
same,Licking latency,Mus musculus [23],20.8 s
same,Licking latency,Mus musculus [24],18.4 s
same,Analgesic efficacy compared to epibatidine,Mus musculus [11],74%
same,Licking latency,Mus musculus [25],19.3 s
same,Licking latency,Mus musculus [26],26 s
same,Licking latency,Mus musculus [17],14.3 s
same,Licking latency,Mus musculus [27],13.2 s
same,Analgesic efficacy compared to morphine,Mus musculus [19],61%
same,MAD,Mus musculus [21],10 mg/kg
same,Licking latency,Mus musculus [28],16.4 s
same,MNTD,Mus musculus [10],20 mg/kg
Clc1ccnc(N2CC3CCC(C2)N3)n1,Licking latency,Mus musculus [24],21.2 s
same,Analgesic efficacy compared to epibatidine,Mus musculus [11],75%
same,Licking latency,Mus musculus [25],26.3 s
same,Licking latency,Mus musculus [13],20.5 s
same,Licking latency,Mus musculus [15],17.8 s
same,Licking latency,Mus musculus [18],15.6 s
same,Licking latency,Mus musculus [27],14.6 s
same,Analgesic efficacy compared to morphine,Mus musculus [19],60%
same,Licking latency,Mus musculus [20],15 s
same,MAD,Mus musculus [21],5 mg/kg
same,Licking latency,Mus musculus [28],22.1 s
same,MNTD,Mus musculus [10],15 mg/kg
Clc1ccc(C2CC3CC[C@H]2N3)cn1 (stereo partly specified) [EPIBATIDINE],Efficacy,Mus musculus [11],100%
same,MNTD,Mus musculus [29],0.007 mg/kg
same,EC50,TE-671 [30],1260 nM
same,EC50,K177 cell line [31],350 nM
same,MAD,Mus musculus [32],0.001 mg/kg
same,Intrinsic activity,K177 cell line [33],148.1%
same,Efficacy,Mus musculus [19],82%
same,Intrinsic activity,IMR-32 [34],145.6%
same,Intrinsic activity,TE-671 [35],79.5%
same,EC50,IMR-32 [36],34 nM
Clc1ccc(N2C3CCC2CNC3)nn1,Licking latency,Mus musculus [24],15.4 s
same,Licking latency,Mus musculus [37],34.8 s
same,Analgesic efficacy compared to epibatidine,Mus musculus [11],130%
same,Licking latency,Mus musculus [38],23.2 s
same,Licking latency,Mus musculus [25],17 s
same,Licking latency,Mus musculus [26],35.5 s
same,Licking latency,Mus musculus [39],22.9 s
same,Licking latency,Mus musculus [40],20.6 s
same,Licking latency,Mus musculus [41],15.3 s
same,Licking latency,Mus musculus [17],15 s
same,Licking latency,Mus musculus [27],12.2 s
same,Analgesic efficacy compared to morphine,Mus musculus [19],107%
same,Licking latency,Mus musculus [42],26.4 s
same,MAD,Mus musculus [21],15 mg/kg
same,Licking latency,Mus musculus [28],17.4 s
same,MNTD,Mus musculus [10],30 mg/kg
CN1CC[C@]23c4c5ccc(O)c4O[C@H]2[C@@H](O)C=C[C@H]3[C@H]1C5 [MORPHINE],Analgesic efficacy compared to epibatidine,Mus musculus [11],122%
same,Analgesic efficacy compared to morphine,Mus musculus [19],100%
same,MAD,Mus musculus [21],2 mg/kg
same,MNTD,Mus musculus [10],20 mg/kg
